# S1P1 ag-PAM = S1P1 (human) agonism or agonism potentiation; P21453; AID 449; 56,000 tested, 0.57% active; activation, % at 9.5 µM; S1P1 CRE-bla cells, forskolin, beta-lactamase FRET, potentiator mode; S1P1 agonist co-added at EC20, 2 nM; 100% = saturating reference agonist, 0% = basal;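 active = activation above a cutoff set at the mean activation of all tested compounds plus 3 SD, cut at about 54% in these data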;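 note: forskolin at 4 µM as EC80 and the EC20 agonist is SEW2871; 100% = SEW2871 at its EC100 plus forskolin at EC80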
# 5HT1E ag = activates the human 5-HT1E serotonin receptor | P28566 | CHO 5-HT1E Ga15 NFAT-bla reporter, FRET; 0% DMSO wells, 100% control agonist wells | activation, % at 6 µM | 65,000 tested, 0.69% active;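 active = activation above a set limit, the screen-wide mean activation plus 3 SD, cut at about 8.5% in these data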;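 note: 100% = positive control agonist at 1 µM giving full maximal response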
# Target sequence (P28566 whole entry, looked up): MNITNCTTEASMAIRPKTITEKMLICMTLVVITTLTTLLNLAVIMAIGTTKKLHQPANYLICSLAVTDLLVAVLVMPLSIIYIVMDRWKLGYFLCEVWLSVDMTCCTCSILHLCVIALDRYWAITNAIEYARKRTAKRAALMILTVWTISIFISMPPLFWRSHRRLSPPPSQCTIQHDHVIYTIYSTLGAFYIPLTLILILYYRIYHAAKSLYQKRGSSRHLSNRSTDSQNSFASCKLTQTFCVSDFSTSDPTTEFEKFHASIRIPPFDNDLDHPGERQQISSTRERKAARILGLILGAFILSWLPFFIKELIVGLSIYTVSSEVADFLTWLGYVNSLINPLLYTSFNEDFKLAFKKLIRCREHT
# 5HT1a antag = blocks the human serotonin 5-HT1a receptor | CHO 5-HT1a Ga15 NFAT-bla reporter, antagonist mode | inhibition, % at 10 µM | 62,000 tested, 0.68% active | AID 612;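 active = inhibition above the mean of all tested compounds plus 3 SD, cut at about 43% in these data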;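 note: receptor stimulated by 5-CT agonist at 100 nM near EC80; beta-lactamase reporter measured by ratiometric fluorescence of a cleavable substrate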
# S1P3 ag = activates the human S1P3 receptor. S1P3 NFAT-BLA reporter cells, agonism, FRET ratio; relative to 1 µM S1P, basal subtracted. activation, % at 4.5 µM. 60,000 tested, 0.1% active. AID 373;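 active = activation above the screen-wide mean plus 3 SD, cut at about 4.5% in these data, passing the limit was not always enough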
#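 Benchmarks: high control 1 µM S1P / System: stable CHO line with human S1P3, Gα16, NFAT-BLA reporter / Dosing: single compound concentration, 4.5 µM final / Timing: 4 h compound at 37 °C, 2 h substrate at RT / Measured by: FRET β-lactamase substrate fluorescence, excitation 405 nm, 460/535 nm emission ratio, background-subtracted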
# HTR1E antagonist = blocks the human 5-HT1E serotonin receptor; CHO 5-HT1E Ga15 NFAT-bla reporter, FRET, antagonist; P28566; inhibition, % at 6 µM; 65,000 tested, 0.99% active; AID 571;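 active = inhibition above a set limit, the mean inhibition across every tested compound plus 3 SD, cut at about 29% in these data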;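 note: signal is the 460 over 535 nm emission ratio of beta-lactamase substrate; 0% = agonist plus DMSO wells and 100% = wells without agonist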
# 5HT1a ag = activates the human 5-HT1a serotonin receptor | P08908 | 65,000 tested, 0.56% active | activation, % at 10 µM | CHO 5-HT1a Ga15 NFAT-bla reporter, FRET ratio; 0% basal, 100% maximal reference agonist;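 active = activation above the screen-wide mean activation plus 3 SD, cut at about 19% in these data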;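 note: 0% = DMSO wells and 100% = 5-CT at EC100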
# * = called active by the depositor; . = no result given. Rows were chosen to be rich in hits. Some 3% of all compounds tested hit in one or more screens of this group.
SMILES,S1P1 ag-PAM,5HT1E ag,5HT1a antag,S1P3 ag,HTR1E antagonist,5HT1a ag
CCCn1c(=O)c2ccccc2n2c(SCN3C(=O)c4ccccc4C3=O)nnc12,-17.5,-0.3,10.7,-0.6,0.6,-2.3
COC(=O)/C(=C1/Oc2cc(C)oc(=O)c2S1)C(F)(F)F,47.5,-0.5,.,-9.3,77.7*,-0.6
CSc1ccc(C2C(C#N)=C(N)N(c3ccccc3)C3=C2C(=O)CCC3)cc1 (stereo not drawn),.,0.1,43.4*,.,11.1,0.0
Cc1cc(C(=O)Nc2sc(C)c(-c3ccc(F)cc3)c2C(N)=O)no1,101.6*,1.2,0.5,-0.3,-6.9,12.1
CCOC(=O)C1CCCN(S(=O)(=O)c2ccc(OC)c3ccccc23)C1 (stereo not drawn),.,0.8,7.8,-1.0,3.7,-1.7
CCOc1ccc(C(C)=O)cc1N1C(=O)C2C3C=CC(O3)C2C1=O (stereo not drawn),76.3,0.4,60.5*,1.2,39.3*,-2.3
CC1=CC(C)(C)Nc2ccc(OC(=O)c3ccco3)cc21,55.2,1.7,40.8,-1.7,50.6*,24.6*
O=C1CCCC2=C1C(c1ccccc1)CC(=O)N2c1ccccc1 (stereo not drawn),13.2,-0.3,2.6,-0.8,-1.4,0.2
NC1(N)OC(CN2C(=O)c3ccccc3C2=O)CS1 (stereo not drawn),-8.6,-0.1,-12.1,2.7,-3.8,-5.1
CCN(CC)C(=O)CSc1nnc(-c2ccccn2)n1-c1ccc(C)c(C)c1,-6.5,0.9,-1.1,-0.8,-6.1,-4.0
O=c1[nH]nc(Sc2ncnc3sccc23)n1CCc1ccccc1,56.6,-0.9,32.7,-0.9,27.3,21.9*
CC1(C)CC(=O)C2=C(C1)N(CC1CCCO1)C(=O)C2(NC(=O)c1cccnc1)C(F)(F)F (stereo not drawn),-20.4,2.0,-4.0,0.5,1.9,-3.4
COc1cc2c(cc1OC)CN(C(=O)c1ccc(OC)c(S(=O)(=O)N3CCOCC3)c1)CC2,-4.1,0.7,-6.3,-0.2,4.5,-4.1
CCOC(=O)C1=C(Cn2cnc3ccccc32)NC(=O)NC1c1cc(C)ccc1C (stereo not drawn),-102.3,2.0,-5.7,-0.3,0.9,8.0
Cc1ccc(SC/C(O)=C(\C#N)c2nc3ccccc3n2C)cc1,-17.4,0.2,-29.0,-0.7,-10.0,0.2
COC(=O)c1sc2ccccc2c1C(=O)OC,-0.3,10.9*,2.2,-0.2,2.3,-2.8
O=C(CN1C2CCC1CC(NC(=O)Nc1ccccc1)C2)NCc1ccco1 (stereo not drawn),.,-0.4,-3.5,.,-1.9,-1.8
Oc1ccc(CN2CCN(Cc3ccccc3)CC2)c2cccnc12,-10.7,1.0,19.9,-0.6,30.2*,-3.1
CS(=O)(=O)c1nc(-c2ccccc2)cc(C(F)(F)F)n1,.,2.9,110.3*,.,64.5*,-9.2
O=C(c1ccco1)N1CCN(C(=O)C2CCCO2)CC1 (stereo not drawn),-14.4,-0.2,-4.7,-0.2,1.4,-1.5
O=C(CSc1ncnc2c1oc1ccccc12)N1CCCc2ccccc21,64.9*,-0.1,-14.6,0.4,3.7,3.7
CC(NC(=O)CCC(=O)NC(C)C1COc2ccccc2O1)C1COc2ccccc2O1 (stereo not drawn),4.1,1.0,-0.3,1.4,-9.1,0.1
Cc1nc(NCc2ccco2)c2c3c(sc2n1)CCC3,-21.4,0.2,53.8*,-1.9,13.9,-2.0
CSc1nncn1/N=C/c1cc(Cl)ccc1F,3.8,0.0,-1.4,-0.8,23.6,-2.6
COc1ccccc1-n1nnnc1SCc1cc2c(cc1Br)OCO2,58.9,0.1,27.2,-0.9,28.9*,-1.6
SMILES,S1P1 ag-PAM,5HT1E ag,5HT1a antag,S1P3 ag,HTR1E antagonist,5HT1a ag
COc1ccc(N2C(=O)CC(NCc3ccncc3)C2=O)cc1 (stereo not drawn),.,0.2,0.7,0.0,77.4*,-1.1
CCCCOc1ccccc1NC(=O)Cn1c(-c2nonc2N)nc2ccccc21,29.3,2.6,62.5*,-1.3,71.1*,-2.6
Cc1ccc2c(c1)c1c(n2CC(O)Cn2c(C)nc3ccccc32)/C(=N\O)CCC1 (stereo not drawn),-43.3,0.5,27.7,-0.2,-24.9,-4.1
Cc1cnn(-c2nc(-c3cccs3)cc(C(F)(F)F)n2)c1,-9.6,-1.1,16.8,-1.2,28.7*,-3.9
CCS(=O)(=O)N1CCN(c2cccc(C)c2C)CC1,-13.6,0.2,-22.1,0.5,-12.2,1.5
COc1cccc(C(=O)Nc2cc(C)c3c(=O)oc4ccccc4c3n2)c1,-4.6,-0.7,-11.7,-1.2,1.6,24.7*
CCOc1ccc(N=C(NC#N)SCC(=O)NC2CC2)cc1,2.3,1.0,.,-0.9,-3.1,-2.0
CCOC(=O)CN1C(=O)C(O)(CC(=O)c2cccc(OC)c2)c2ccccc21 (stereo not drawn),-11.1,0.4,9.8,-1.0,-3.9,-4.3
COC(=O)c1ccc(OCC2c3cc(OC)c(OC)cc3CCN2C(=O)C2CC2)cc1 (stereo not drawn),.,-0.5,23.3,.,34.5*,1.9
CCOC(=O)C1=C(C)NC(=O)C(C#N)C1c1ccco1 (stereo not drawn),-24.0,1.2,-7.1,-0.4,-11.7,-2.6
CN(C(=O)CSc1nc(N)nn1-c1ccccc1)c1ccccc1,-19.3,0.4,5.3,-0.5,-1.5,0.2
c1ccc(CCNc2c3c(nc4ncnn24)CCC3)cc1,18.5,-0.2,2.7,-1.7,3.3,1.0
COc1ccc2sc(C)nc2c1NC(C)=O,-1.2,-0.8,1.1,-0.6,-2.0,0.4
C/C(N)=C(/C#N)C(=O)CSc1nnnn1-c1ccc(C)cc1C,52.1,-1.2,3.6,-1.4,24.6,-2.0
CCOC(=O)c1cccc(NC(=O)C2CCCN2S(=O)(=O)c2cccc3cccnc23)c1 (stereo not drawn),2.3,1.0,2.9,-1.1,8.8,-2.8
CN(C)c1ccc(/C=N/n2ncc3ccccc32)cc1,.,2.8,-18.5,.,5.9,24.5*
Cc1cc(Cn2ccnc2)c(C)cc1Cn1ccnc1,-12.5,0.6,.,0.3,-0.6,2.2
COc1cc2c(cc1OC)C(COc1ccc3c(C)cc(=O)oc3c1)N(C(=O)c1ccco1)CC2 (stereo not drawn),.,-0.5,5.8,.,29.7*,2.4
COc1cc2c(cc1OC)CN(C(=O)Cc1ccc(OC)c(S(=O)(=O)N3CCOCC3)c1)CC2,3.9,24.9*,-0.9,-0.1,6.3,-0.6
CCN(CC)c1ccc(-c2nn3c(-c4ccccc4OC)nnc3s2)cc1,-89.6,1.2,69.8*,-1.0,67.5*,1.1
CC(C)(C)n1ncc2c(=O)n(CC(=O)N3CCN(c4ccccc4)CC3)cnc21,-13.8,-0.9,-5.1,0.6,-0.6,-1.9
Cc1cc(C)cc(N(CC(=O)NCC2CCCO2)C(=O)CCC(=O)Nc2cc(C)on2)c1 (stereo not drawn),-1.7,0.3,-18.5,0.9,-10.1,3.6
